In ChEMBL document CHEMBL1128429, “Synthesis and structure-activity relationships of 6-heterocyclic-substituted purines as inactivation modifiers of cardiac sodium channels” (J Med Chem, 1995):
pEC50: −log10 of the molar value.

How the values were obtained:
[1] = Inactivation processes of human heart Na channel expressed in Xenopus oocytes as increase in current at 10 uM; format: functional, Oocyte
Procedure, shortened: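 Oocytes injected with cRNA transcribed from human cardiac Na channel (HH1) cDNA. Two-microelectrode voltage clamp at 21–23 °C, perfusion buffer with Na raised to 140 mM. Current integrated at −20 mV after the capacity transient settled. Single 10 μM exposure per oocyte; percent change in integral versus control, ± SEM.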

[2] = Effective concentration against Xenopus oocytes expressing human heart Na channel; format: functional, cell-based; conditions: oocyte
Procedure, shortened: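 HH1 human cardiac Na channel cRNA in oocytes; perfusate Na 140 mM, 21–23 °C, integral taken at −20 mV. At least three concentrations, n ≥ 3 each, single concentration per oocyte. Pooled data gave the EC50 (nM producing 50% integral increase) by linear regression over the lower, non-blocking range.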

[3] = Effective concentration against Xenopus oocytes expressing guinea pig heart Na channel; format: functional, cell-based, Cavia porcellus; conditions: oocyte
Procedure, shortened: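 Guinea pig heart RNA in Xenopus oocytes, voltage clamp at 21–23 °C, integral taken at −10 mV. Three or more concentrations, n ≥ 3 each, one per oocyte. Pooled percent-change data plotted semilogarithmically; EC50 (nM giving 50% integral increase) obtained by linear regression over the range lacking significant current block.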

Oryctolagus cuniculus [4] = organism: Oryctolagus cuniculus; assay: Concentration which increased contractility by 20% in rabbit; format: functional
Procedure, shortened: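 Langendorff-perfused rabbit heart, 45 min equilibration, then five cumulative concentrations with 15 min exposure each. Contractility read as dP/dt; the nanomolar concentration raising it by 20% was derived from the concentration–response curve. Repeated-measures ANOVA, mean change from control ± SEM.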

[5] = test system: Sodium channel protein type 5 subunit alpha (Cavia porcellus); assay: Inactivation process of guinea pig cardiac Na channels expressed in xenopus oocytes was determined by measuring increase in current integral in presence of compound versus control at 10 uM; conditions: oocyte
Oryctolagus cuniculus [6] = organism: Oryctolagus cuniculus; assay: Antiarrhythmic activity was determined by measuring the concentration that produced a 20 ms increase in ERP; format: functional, Heart
Procedure, shortened: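 Langendorff-perfused rabbit heart, equilibrated 45 min before control. ERP measured after 15 min exposure to each of five cumulative concentrations: single premature stimulus scanning diastole at twice threshold. Concentration giving a 20 ms ERP increase taken from the concentration–response curve; repeated-measures ANOVA, mean change ± SEM.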

Row | Structure (SMILES) | Change [1] [%] | Change [5] [%] | further results
1 | Cc1ncnc2c1ncn2C[C@@H](O)CN1CCN(C(c2ccccc2)c2ccccc2)CC1 | 105 |  | pEC50 [2]: 5.40
2 | OC(CN1CCN(C(c2ccccc2)c2ccccc2)CC1)Cn1cnc2c(-n3cccn3)ncnc21 (stereo not drawn) |  | 372 | pEC50 [3]: 6.80; dP/dt (Oryctolagus cuniculus [4]): 40 nM; EC20 (Oryctolagus cuniculus [6]): 81 nM
3 | O[C@@H](CN1CCN(C(c2ccccc2)c2ccccc2)CC1)Cn1cnc(-c2ccncc2)c2ncnc1-2 | 265 |  | pEC50 [2]: 5.68
4 | O=Cc1ccn(-c2ncnc3c2ncn3C[C@@H](O)CN2CCN(C(c3ccccc3)c3ccccc3)CC2)c1 | 63 |  | pEC50 [2]: 5.14
5 | O[C@@H](CN1CCN(C(c2ccccc2)c2ccccc2)CC1)Cn1cnc2c(-n3cccc3)nc(C(F)(F)F)nc21 |  | -13 | 
6 | O=C(CN1CCN(C(c2ccccc2)c2ccccc2)CC1)Cn1cnc2c(-n3cccc3)ncnc21 |  | 9 | 
7 | OC(CN1CCN(C2c3ccccc3-c3ccccc32)CC1)Cn1cnc2c(-n3cccc3)ncnc21 (stereo not drawn) |  | -19 | 
8 | Nc1ncnc2c1ncn2C[C@H](O)CN1CCN(C(c2ccccc2)c2ccccc2)CC1 |  | -43 | dP/dt (Oryctolagus cuniculus [4]): 1140 nM; EC20 (Oryctolagus cuniculus [6]): 5240 nM
9 | OC(CN1CCCN(C(c2ccccc2)c2ccccc2)CC1)Cn1cnc2c(-n3cccc3)ncnc21 (stereo not drawn) |  | 38 | 
10 | OC(CN1CCN(C(c2ccccc2)c2ccccc2)CC1)Cn1ccc2ccccc21 (stereo not drawn) |  | 36 | 
11 | Cc1ccccc1C(c1ccccc1)N1CCN(CC(O)Cn2cnc3c(-n4cccc4)ncnc32)CC1 (stereo not drawn) |  | 209 | 
12 | OC(CN1CCN(C(c2ccccc2)c2ccccc2)CC1)Cn1cnc2c(N3CCCCC3)ncnc21 (stereo not drawn) |  | 26 | 
13 | O[C@@H](CN1CCN(C(c2ccccc2)c2ccccc2)CC1)Cn1cnc2c(-n3ccnc3)ncnc21 | 459 |  | pEC50 [2]: 5.90; EC20 (Oryctolagus cuniculus [6]): 30 nM
14 | C[C@](O)(CN1CCN(C(c2ccccc2)c2ccccc2)CC1)Cn1cnc2c(-n3cccc3)ncnc21 |  | 34 | 
15 | Cc1cc2c(n1-c1ncnc3c1ncn3CC(O)CN1CCN(C(c3ccccc3)c3ccccc3)CC1)CCCC2 (stereo not drawn) |  | 8 | 
16 | OC(CN1CCN(CC(c2ccccc2)c2ccccc2)CC1)Cn1cnc2c(-n3cccc3)ncnc21 (stereo not drawn) |  | -47 | 
17 | O[C@@H](CN1CCN(C(c2ccccc2)c2ccccc2)CC1)Cn1cnc2c(-n3cccc3)ncnc21 |  | 390 | pEC50 [3]: 6.61
18 | Cc1nccn1-c1ncnc2c1ncn2CC(O)CN1CCN(C(c2ccccc2)c2ccccc2)CC1 (stereo not drawn) | 158 |  | pEC50 [2]: 5.90; dP/dt (Oryctolagus cuniculus [4]): 60 nM; EC20 (Oryctolagus cuniculus [6]): 90 nM
19 | c1ccc2c(c1)CCc1ccccc1C2N1CCN(CCCn2cnc3c(-n4cccc4)ncnc32)CC1 |  | 120 | 
20 | O[C@@H](CN1CCN(C(c2ccccc2)c2ccccc2)CC1)Cn1cnc(-c2ncon2)c2ncnc1-2 | -6 |  | 
21 | Cc1ccc(C)n1-c1ncnc2c1ncn2CC(O)CN1CCN(C(c2ccccc2)c2ccccc2)CC1 (stereo not drawn) |  | -47 | 
22 | O[C@@H](CN1CCN(C(c2ccccc2)c2ccccc2)CC1)Cn1cnc(-n2cccn2)c2ncnc1-2 | 369 |  | pEC50 [2]: 6.05; dP/dt (Oryctolagus cuniculus [4]): 148 nM; EC20 (Oryctolagus cuniculus [6]): 74 nM
23 | Cc1nccn1-c1ncnc2c1ncn2C[C@@H](O)CN1CCN(C(c2ccccc2)c2ccccc2)CC1 | 1449 |  | pEC50 [2]: 5.57
24 | CC1CN(CC(O)Cn2cnc3c(-n4cccc4)ncnc32)CCN1C(c1ccccc1)c1ccccc1 (stereo not drawn) |  | 839 | 
25 | OC(CN1CCN(C(c2ccccc2)c2ccccc2)CC1)Cn1cnc2cccnc21 (stereo not drawn) |  | 154 | 
26 | O[C@@H](CN1CCN(C(c2ccccc2)c2ccccc2)CC1)Cn1cnc2c(-c3ncon3)ncnc21 | 138 |  | 
27 | OC(CN1CCN(C(c2ccc(F)cc2)c2ccc(F)cc2)CC1)Cn1cnc2c(-n3cccc3)ncnc21 (stereo not drawn) |  | 521 | 
28 | O[C@@H](CN1CCN(C(c2ccccc2)c2ccccc2)CC1)Cn1cnc2c(-c3cccs3)ncnc21 | 116 |  | pEC50 [2]: 5.99

Row | Structure (SMILES) | Change [1] [%] | Change [5] [%] | further results
29 | OC(COc1cccc2[nH]ccc12)CN1CCN(C(c2ccccc2)c2ccccc2)CC1 (stereo not drawn) |  | -29 | 
30 | OC(CN1CCN(C(c2ccccc2)c2ccccc2)CC1)Cn1cnc2ccccc21 (stereo not drawn) |  | 42 | 
31 | OC(CN1CCC(C(O)(c2ccccc2)c2ccccc2)CC1)Cn1cnc2c(-n3cccc3)ncnc21 (stereo not drawn) |  | -10 | 
32 | N#Cc1cccn1-c1ncnc2c1ncn2C[C@@H](O)CN1CCN(C(c2ccccc2)c2ccccc2)CC1 | 456 |  | pEC50 [2]: 6.35; dP/dt (Oryctolagus cuniculus [4]): 22 nM; EC20 (Oryctolagus cuniculus [6]): 57 nM
33 | O[C@@H](CN1CCN(C(c2ccccc2)c2ccccc2)CC1)Cn1cnc(-c2cccs2)c2ncnc1-2 | 437 |  | pEC50 [2]: 6.36
34 | OC(CN1CCN(C(c2ccccc2)c2ccccc2)CC1)Cn1cnc2c(Cc3ccccc3)ncnc21 (stereo not drawn) |  | -100 | 
35 | O=Cc1cccn1-c1ncnc2c1ncn2C[C@@H](O)CN1CCN(C(c2ccccc2)c2ccccc2)CC1 | 904 |  | pEC50 [2]: 7.11; dP/dt (Oryctolagus cuniculus [4]): 17 nM; EC20 (Oryctolagus cuniculus [6]): 17 nM
36 | NC(CN1CCN(C(c2ccccc2)c2ccccc2)CC1)Cn1cnc2c(-n3cccc3)ncnc21 (stereo not drawn) |  | 451 | 
37 | O[C@@H](CN1CCN(C(c2ccccc2)c2ccccc2)CC1)Cn1cnc2c(-n3cncn3)ncnc21 | 393 |  | pEC50 [2]: 6.04; dP/dt (Oryctolagus cuniculus [4]): 43 nM; EC20 (Oryctolagus cuniculus [6]): 35 nM
38 | OC(CN1CCC(=C(c2ccccc2)c2ccccc2)CC1)Cn1cnc2c(-n3cccc3)ncnc21 (stereo not drawn) |  | 94 | 
39 | CC(c1ccccc1)N1CCN(CC(O)Cn2cnc3c(-n4cccc4)ncnc32)CC1 (stereo not drawn) |  | -32 | 
40 | OC(CN1CCN(Cc2ccccc2)CC1)Cn1cnc2c(-n3cccc3)ncnc21 (stereo not drawn) |  | 182 | 
41 | OC(CN1CCN(C(c2ccccc2)c2ccccc2)CC1)Cn1cnc2c(-n3cccc3)ncnc21 (stereo not drawn) |  | 542 | pEC50 [3]: 6.24
42 | OC(CN1CCN(C(c2ccccc2)c2ccccc2)CC1)Cn1cnc2c(Cl)ncnc21 (stereo not drawn) | 176 |  | pEC50 [2]: 5.71
43 | OC(CN1CCN(C(c2ccccc2)c2ccccc2)CC1)Cn1cnc2c(C#Cc3ccccc3)ncnc21 (stereo not drawn) |  | 9 | 
44 | O/N=C(/CN1CCN(C(c2ccccc2)c2ccccc2)CC1)Cn1cnc2c(-n3cccc3)ncnc21 |  | -6 | 
45 | O[C@@H](CN1CCN(C(c2ccccc2)c2ccccc2)CC1)Cn1cnc2c(-c3ccncc3)ncnc21 | 99 |  | pEC50 [2]: 5.55
46 | Nc1nc(-c2ccncc2)nc2c1ncn2CC(O)CN1CCN(C(c2ccccc2)c2ccccc2)CC1 (stereo not drawn) |  | -2 | 
47 | O=C(C(c1ccccc1)c1ccccc1)N1CCN(CC(O)Cn2cnc3c(-n4cccc4)ncnc32)CC1 (stereo not drawn) |  | 6 | 
48 | OC(CN1CCN(C(c2ccccc2)c2ccccc2)CC1)Cn1cnc2c(NCc3ccccc3)ncnc21 (stereo not drawn) |  | -77 | 
49 | OC(CN1CCN(C(c2ccccc2)c2ccccc2)CC1)Cn1cnc2c(-c3ccccc3)ncnc21 (stereo not drawn) |  | 151 | pEC50 [3]: 5.90
50 | OC(CN1CCN(C(c2ccccc2)c2ccncc2)CC1)Cn1cnc2c(-n3cccc3)ncnc21 (stereo not drawn) |  | 326 | 
51 | Cc1ccn(-c2ncnc3c2ncn3CC(O)CN2CCN(C(c3ccccc3)c3ccccc3)CC2)n1 (stereo not drawn) | 40 |  | 
52 | Nc1ncnc2c1ncn2CCCN1CCN(C(c2ccccc2)c2ccccc2)CC1 |  | -66 | 
53 | OC(CN1CCC(C(c2ccccc2)c2ccccc2)CC1)Cn1cnc2c(-n3cccc3)ncnc21 (stereo not drawn) |  | 108 | 
54 | OC(CN1CCN(C(c2ccccc2)c2ccccc2)CC1)Cn1ccc2cccnc21 (stereo not drawn) |  | -71 | 
55 | CN1CCN(CC(O)Cn2cnc3c(-n4cccc4)ncnc32)CC1 (stereo not drawn) |  | -35 | 
